Test results published in ChEMBL document CHEMBL1157859, “Synthesis of some new pyrimido[2',1':2,3]thiazolo[4,5-b]quinoxaline derivatives as anti-inflammatory and analgesic agents” (2010).

What was measured:
Assay type in all cases: functional
Rattus norvegicus [1] = test: Antiinflammatory activity in Sprague-Dawley rat assessed as protection against carrageenan-induced paw edema at 20 mg/kg, po administered 1 hr before carrageenan challenge measured after 1 hr
Method in brief: (§1)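 Female Sprague–Dawley rats, fasted 18 h, 6 per group. Given 20 mg/kg orally as an aqueous suspension in distilled water, 1 h before 0.1 mL of 1% w/v carrageenan injected subcutaneously into the left hind footpad. Paw volume was read by mercury plethysmometer before injection and hourly for 4 h. Inhibition % = (Ec − Et)/Ec from edema rates; mean ± S.E, n = 6.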

Rattus norvegicus [2] = test: Antiinflammatory activity in Sprague-Dawley rat assessed as protection against carrageenan-induced paw edema at 20 mg/kg, po administered 1 hr before carrageenan challenge measured after 2 hrs; method in brief: as §1
Rattus norvegicus [3] = test: Antiinflammatory activity in Sprague-Dawley rat assessed as protection against carrageenan-induced paw edema at 20 mg/kg, po administered 1 hr before carrageenan challenge measured after 3 hrs; method in brief: as §1
Mus musculus [4] = test: Analgesic activity in Swiss mouse at 20 mg/kg, po assessed as reaction time after 30 mins by hot plate method
Method in brief: (§2)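 Swiss mice (25–30 g, both sexes), 6 per group, given an oral aqueous suspension at 20 mg/kg. Reaction time on a hot plate was taken as the interval to hind-paw licking or jumping, with a 60 s cut-off. It was measured before dosing (0 min) and at 15, 30, 60 and 90 min after treatment. Mean of six animals.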

Mus musculus [5] = test: Analgesic activity in Swiss mouse at 20 mg/kg, po assessed as reaction time after 60 mins by hot plate method; method in brief: as §2
Mus musculus [6] = test: Analgesic activity in Swiss mouse at 20 mg/kg, po assessed as reaction time after 90 mins by hot plate method; method in brief: as §2
Mus musculus [7] = test: Analgesic activity in Swiss albino mouse assessed as protection against acetic acid-induced writhing at 20 mg/kg, po after 30 mins
Method in brief: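 Swiss mice (25–30 g, both sexes), fasted 16 h, 6 per group. Dosed orally at 20 mg/kg as an aqueous suspension; controls got distilled water. After 30 min, 0.7% aqueous acetic acid was given at 10 mL/kg. Writhes were counted for 20 min. % protection = (control mean − treated mean)/control mean × 100.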

Mus musculus [8] = test: Analgesic activity in Swiss albino mouse assessed as protection against acetic acid-induced writhing at 20 mg/kg, po after 1 hr
Mus musculus [9] = test: Analgesic activity in Swiss albino mouse assessed as protection against acetic acid-induced writhing at 20 mg/kg, po after 2 hrs
Mus musculus [10] = test: Analgesic activity in Swiss albino mouse assessed as protection against acetic acid-induced writhing at 20 mg/kg, po after 3 hrs

Row | Compound | Activity (Rattus norvegicus [1]) | Activity (Rattus norvegicus [2]) | Activity (Rattus norvegicus [3]) | Time (Mus musculus [4]) | Time (Mus musculus [5]) | Time (Mus musculus [6]) | Activity (Mus musculus [7]) | Activity (Mus musculus [8]) | Activity (Mus musculus [9]) | Activity (Mus musculus [10])
1 | O=c1cc(/N=C/c2ccncc2)nc2sc3nc4ccccc4nc3n12 | 51.1% | 54.2% | 33.4% | 9.66 s | 9.82 s | 10.4 s | 60.2% | 64.1% | 68.2% | 51.1%
2 | Nc1cc(=O)[nH]c(Sc2nc3ccccc3nc2Cl)n1 | 58.8% | 58.3% | 41.3% | 8.42 s | 9.41 s | 10.7 s | 68% | 73% | 75.4% | 57.2%
3 | Nc1cc(=O)n2c(n1)sc1nc3ccccc3nc12 | 55.3% | 61% | 41.2% | 8.42 s | 9.41 s | 10.7 s | 60.4% | 68% | 73.3% | 46.3%
4 | O=c1c2cc3ccccc3nc2nc2sc3nc4ccccc4nc3n12 | 45.3% | 47.6% | 37.6% | 8.84 s | 10.6 s | 10.9 s | 40.4% | 46% | 47.8% | 35.2%
5 | O=c1c2cc3c(nc2nc2sc4nc5ccccc5nc4n12)CCCC3 | 38.8% | 41.3% | 24.3% | 8.4 s | 10.4 s | 10.7 s | 42.2% | 45% | 45.1% | 34.7%
6 | O=c1c2ccccc2[nH]c2nc3sc4nc5ccccc5nc4n3c(=O)c12 | 40.2% | 41.5% | 30.1% | 8.16 s | 9.78 s | 10.1 s | 42.5% | 49% | 53.1% | 38.4%
7 | O=c1c2ccc(Cl)cc2[nH]c2nc3sc4nc5ccccc5nc4n3c(=O)c12 | 43.1% | 48% | 31.5% | 7.07 s | 9.5 s | 12.7 s | 40.5% | 51% | 47.3% | 38.3%
8 | Cc1nn(-c2ccccc2)c2nc3nc4sc5nc6ccccc6nc5n4c(=O)c3cc12 | 48.6% | 56.1% | 33.8% | 7.55 s | 8.6 s | 12 s | 45.7% | 52% | 58.3% | 35.5%
9 | Cc1cc(C)c2c(N)c3c(=O)n4c(nc3nc2n1)sc1nc2ccccc2nc14 | 58.5% | 60.4% | 45.5% | 10.1 s | 10.7 s | 7.62 s | 72.2% | 75% | 76.2% | 60.3%
10 | O=c1c2c(-c3ccccc3)c3c(nc2nc2sc4nc5ccccc5nc4n12)/C(=C\c1ccccc1)CCC3 | 41.3% | 43.8% | 31.9% | 7.51 s | 8.86 s | 10.4 s | 42.4% | 47% | 50.3% | 38.6%
11 | O=c1c2c(-c3ccc(Cl)cc3)c3c(nc2nc2sc4nc5ccccc5nc4n12)/C(=C\c1ccc(Cl)cc1)CCC3 | 45.7% | 43.2% | 38.2% | 8.61 s | 9.06 s | 9.22 s | 45% | 53% | 55.6% | 36.3%
12 | COc1ccc(/C=C2/CCCc3c2nc2nc4sc5nc6ccccc6nc5n4c(=O)c2c3-c2ccc(OC)cc2)cc1 | 48% | 52.2% | 40.1% | 8.67 s | 9.82 s | 10.4 s | 51.4% | 53% | 56.5% | 38.6%
13 | O=C([O-])Cc1ccccc1Nc1c(Cl)cccc1Cl.[Na+] [DICLOFENAC SODIUM] | 52.4% | 60.3% | 42% | 10 s | 11.4 s | 13.2 s | 46% | 55.2% | 62% | 39%
